Laboratory results published in ChEMBL document CHEMBL1149834, “Chromomoric acid derivatives from Tectona philippinensis” (2008).

Columns and labels:
Settings in all cases: read-out: IZ
Pseudomonas aeruginosa [1] = test: Antibacterial activity against Pseudomonas aeruginosa UPCC 1244 replicate 2 assessed as clearing zone at 30 ug after 24 to 48 hrs; type: functional
How it was run: (§1)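 Agar well diffusion. 0.1 mL of bacterial suspension in 0.1% peptone water is spread on prepoured nutrient agar and overlaid with melted NA cooled to 45 °C. Three equidistant 10 mm wells each receive 200 µL of sample in 95% EtOH. Plates are incubated at room temperature and read at 24–48 h. Clearing-zone diameters are measured in mm and averaged.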

Pseudomonas aeruginosa [2] = test: Antibacterial activity against Pseudomonas aeruginosa UPCC 1244 replicate 3 assessed as clearing zone at 30 ug after 24 to 48 hrs; type: functional; how it was run: as §1
Candida albicans [3] = test: Antifungal activity against Candida albicans UPCC 2168 replicate 1 assessed as clearing zone at 30 ug after 24 to 48 hrs; type: functional
How it was run: (§2)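 Yeast is suspended in 0.1% peptone water, and 0.1 mL is spread on glucose yeast peptone agar with a GYP overlay at 45 °C. Three 10 mm wells per plate each get 200 µL of sample in 95% EtOH. Plates are incubated at room temperature and observed after 24–48 h. The mean clearing-zone diameter is recorded in mm.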

Escherichia coli [4] = test: Antibacterial activity against Escherichia coli UPCC 1195 replicate 3 assessed as clearing zone at 30 ug after 24 to 48 hrs; type: functional; how it was run: as §1
[5] = test system: Trichophyton mentagrophytes; test: Antifungal activity against Trichophyton mentagrophytes UPCC 4193 replicate 1 assessed as clearing zone at 30 ug after 3 to 5 days
[6] = test system: Trichophyton mentagrophytes; test: Antifungal activity against Trichophyton mentagrophytes UPCC 4193 replicate 3 assessed as clearing zone at 30 ug after 3 to 5 days
Escherichia coli [7] = test: Antibacterial activity against Escherichia coli UPCC 1195 replicate 2 assessed as clearing zone at 30 ug after 24 to 48 hrs; type: functional; how it was run: as §1
Candida albicans [8] = test: Antifungal activity against Candida albicans UPCC 2168 replicate 2 assessed as clearing zone at 30 ug after 24 to 48 hrs; type: functional; how it was run: as §2
Escherichia coli [9] = test: Antibacterial activity against Escherichia coli UPCC 1195 replicate 1 assessed as clearing zone at 30 ug after 24 to 48 hrs; type: functional; how it was run: as §1
Pseudomonas aeruginosa [10] = test: Antibacterial activity against Pseudomonas aeruginosa UPCC 1244 replicate 1 assessed as clearing zone at 30 ug after 24 to 48 hrs; type: functional; how it was run: as §1
[11] = test system: Trichophyton mentagrophytes; test: Antifungal activity against Trichophyton mentagrophytes UPCC 4193 replicate 2 assessed as clearing zone at 30 ug after 3 to 5 days
Candida albicans [12] = test: Antifungal activity against Candida albicans UPCC 2168 replicate 3 assessed as clearing zone at 30 ug after 24 to 48 hrs; type: functional; how it was run: as §2
Bacillus subtilis = test: Antibacterial activity against Bacillus subtilis UPCC 1149 replicate 1 assessed as clearing zone at 30 ug after 24 to 48 hrs; type: functional; how it was run: as §1
Staphylococcus aureus = test: Antibacterial activity against Staphylococcus aureus UPCC 1143 replicate 1 assessed as clearing zone at 30 ug after 24 to 48 hrs; type: functional
How it was run: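 Agar well diffusion. Microbe suspended in 0.1% peptone water; 0.1 mL spread on prepoured nutrient agar, overlaid with melted medium cooled to 45 °C. Three 10 mm wells per plate, 200 µL sample in 95% EtOH per well. Incubated at room temperature and read at 24–48 h. Clearing-zone diameter measured in mm.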

Question: Which results are given for `CC[C@@H]1O[C@H]1/C=C1/C(=O)C=C[C@@]1(O)CCCC[C@@H]1CCC(=O)O1`?
Answer: zone of inhibition at 30 µg/disc (Pseudomonas aeruginosa [1]): 12 mm; zone of inhibition at 30 µg/disc (Pseudomonas aeruginosa [2]): 12 mm; zone of inhibition at 30 µg/disc (Candida albicans [3]): 13 mm; zone of inhibition at 30 µg/disc (Escherichia coli [4]): 12 mm; zone of inhibition at 30 µg/disc [5]: 12 mm; zone of inhibition at 30 µg/disc [6]: 12 mm; zone of inhibition at 30 µg/disc (Escherichia coli [7]): 12 mm; zone of inhibition at 30 µg/disc (Candida albicans [8]): 13 mm; zone of inhibition at 30 µg/disc (Escherichia coli [9]): 12 mm; zone of inhibition at 30 µg/disc (Pseudomonas aeruginosa [10]): 12 mm; zone of inhibition at 30 µg/disc [11]: 12 mm; zone of inhibition at 30 µg/disc (Candida albicans [12]): 13 mm

Question: What does the source list for `C/C=C/C(=O)C[C@H]1C(=O)C=C[C@@]1(O)CCCC[C@@H]1CCC(=O)O1`?
Answer: zone of inhibition at 30 µg/disc (Pseudomonas aeruginosa [1]): 12 mm; zone of inhibition at 30 µg/disc (Pseudomonas aeruginosa [2]): 12 mm; zone of inhibition at 30 µg/disc (Candida albicans [3]): 13 mm; zone of inhibition at 30 µg/disc (Escherichia coli [4]): 12 mm; zone of inhibition at 30 µg/disc [5]: 13 mm; zone of inhibition at 30 µg/disc [6]: 13 mm; zone of inhibition at 30 µg/disc (Escherichia coli [7]): 12 mm; zone of inhibition at 30 µg/disc (Candida albicans [8]): 13 mm; zone of inhibition at 30 µg/disc (Escherichia coli [9]): 12 mm; zone of inhibition at 30 µg/disc (Pseudomonas aeruginosa [10]): 12 mm; zone of inhibition at 30 µg/disc [11]: 13 mm; zone of inhibition at 30 µg/disc (Candida albicans [12]): 13 mm

Question: `O=C(N[C@H](CO)[C@H](O)c1ccc([N+](=O)[O-])cc1)C(Cl)Cl` [CHLORAMPHENICOL] was tested. Which zone of inhibition at 30 µg/disc (Bacillus subtilis) did it give?
Answer: Its zone of inhibition at 30 µg/disc is 20 mm.

Question: And the zone of inhibition at 30 µg/disc (Escherichia coli [9])?
Answer: The zone of inhibition at 30 µg/disc was 23 mm.

Question: What about the zone of inhibition at 30 µg/disc (Staphylococcus aureus) of the same compound?
Answer: Its zone of inhibition at 30 µg/disc is 25 mm.

Question: And the zone of inhibition at 30 µg/disc (Pseudomonas aeruginosa [10])?
Answer: The zone of inhibition at 30 µg/disc was 14 mm.
